The text below walks through data of ChEMBL document CHEMBL5120910, “Small-Molecule Gankyrin Inhibition as a Therapeutic Strategy for Breast and Lung Cancer” (J Med Chem, 2022).

Active and inactive are the calls of the source. The calls are words filed in the database; no cut-off is given here.

Data set [1] has as its system MDA-MB-231. The data set can be described thus: Antiproliferative activity against human MDA-MB-231 cells assessed as cell growth inhibition measured after 72 hrs by MTT assay. Format: functional, cell-based. Particulars: MDA-MB-231, 72 h. Summed up:
(§1)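 Cells seeded at 2.5 × 10^4 cells/well, allowed 24 h before dosing, then exposed to increasing concentrations (0.5% DMSO final) for 72 h at 37 °C, 5% CO2. MTT added at 1 mg/mL final in complete media for 2 h, formazan dissolved in DMSO, absorbance read at 570 nm. 6–8 repeats per treatment; IC50 from concentration–response fit.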
A general note: Formazan colour is commonly taken as a measure of viable cells.

Data set [2] deals with A549. The experiment in a line: Antiproliferative activity against human A549 cells assessed as cell growth inhibition measured after 72 hrs by MTT assay. The format is functional, cell-based. The note with it: A549, 72 h. In short, it runs like this:
as §1

In data set [3] the test system is A549. The data set can be described thus: Antiproliferative activity against human A549 cells assessed as cell growth inhibition measured at 100 uM after 72 hrs by MTT assay. The format is functional. Further details: scale not given: the % may be the effect or the level left. Summed up: as §1
Data set [4] concerns the target T1, 26S proteasome non-ATPase regulatory subunit 10 (Homo sapiens, UniProt O75832).
T1 sequence (O75832 whole entry): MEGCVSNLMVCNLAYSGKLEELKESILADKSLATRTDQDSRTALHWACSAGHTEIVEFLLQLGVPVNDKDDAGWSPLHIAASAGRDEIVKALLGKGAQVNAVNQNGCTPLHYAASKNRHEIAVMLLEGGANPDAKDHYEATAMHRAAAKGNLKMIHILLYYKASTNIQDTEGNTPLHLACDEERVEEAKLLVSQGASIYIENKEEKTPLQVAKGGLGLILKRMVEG
The data set can be described thus: Binding affinity to gankyrin (unknown origin) expressed in Escherichia coli BL21 (DE3) expression system assessed as dissociation constant at 1:1 protein to compound concentration by isothermal titration calorimetry.

Data set [5] can be described thus: Metabolic stability in human liver microsomes assessed as compound remaining preincubated for 10 mins followed by NADPH addition measured after 60 mins by HPLC analysis. Format: ADME, Microsome. Particulars: read-out: Stability. In general terms: Liver microsomes are vesicles of endoplasmic reticulum, rich in cytochrome P450 enzymes.
Data set [6] has as its target T2, 26S proteasome non-ATPase regulatory subunit 10 (Homo sapiens) (UniProt O75832).
T2 sequence (whole entry): T1 sequence (O75832 whole entry)
The data set can be described thus: Binding affinity to gankyrin (unknown origin) expressed in Escherichia coli BL21 (DE3) expression system assessed as formation of white precipitation of the compound at 1.5 uM.

Data set [7] in a line: Antiproliferative activity against human HuH-6 cells assessed as cell growth inhibition measured after 72 hrs by MTT assay. Format: functional, cell-based. Particulars: HuH-6, 72 h. In short, it runs like this:
as §1

Data set [8] concerns MDA-MB-231. The experiment in a line: Antitumor activity in human MDA-MB-231 cells cultured as 3D spheroids assessed as fold decrease in spheroid volume at 1.15 uM measured up to 15 days by inverted microscopic analysis. Format: functional. Particulars: time <= 15 day. In short, it runs like this: (§2)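 Spheroids formed from 2000 cells/well in ultra-low attachment U-bottom wells over 3 days, then given a single dose on day 3. Half the media was replenished every 3 days. Transmitted-light images were taken through day 15, and spheroid volume was computed from images and expressed as fold-difference. Mean ± SD, n = 8; unpaired t-test.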

Data set [9] concerns MDA-MB-231. The data set can be described thus: Antitumor activity against human MDA-MB-231 cells tumor spheroids assessed as decrease in live cells by measuring green fluorescence intensity at 1.15 to 2.30 uM measured at 15 days by calcein AM staining based fluorescence microscopic analysis. Particulars: dose 1.15-2.3 µM, time 15.0 day. The format is functional, cell-based. In short, it runs like this:
(§3)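 Live/dead staining of 3D spheroids at day 15 after single-dose treatment: media replaced by kit reagent with calcein AM (live, green) and EthD-III (dead, red), 30 min in dark at room temperature, imaged at 4X by fluorescence microscopy. Mean ± SD, n = 4; unpaired Student's t-test.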

Data set [10] concerns the target T2, 26S proteasome non-ATPase regulatory subunit 10 (Homo sapiens). The experiment in a line: Binding affinity to gankyrin (unknown origin) assessed as change in melting temperature at 300 uM by SYPRO orange staining based thermal shift assay.
Data set [11] deals with MDA-MB-231. The experiment in a line: Antitumor activity against human MDA-MB-231 cells tumor spheroids assessed as increase in dead cells by measuring red fluorescence intensity at 1.15 to 2.30 uM measured at 15 days by EthD-III staining based fluorescence microscopic analysis. Format: functional, cell-based. Particulars: dose 1.15-2.3 µM, time 15.0 day. Summed up: as §3

Data set [12] has as its system MDA-MB-231. The data set can be described thus: Antitumor activity in human MDA-MB-231 cells cultured as 3D spheroids assessed as fold decrease in spheroid volume at 2.30 uM measured up to 15 days by inverted microscopic analysis. Format: functional. The note with it: dose 2.3 µM; time <= 15 day. In short, it runs like this:
as §2

Data set [13] is described as follows: Cytotoxicity against HEK293 cells assessed as cell growth inhibition measured after 72 hrs by MTT assay. The format is toxicity, cell-based. The note with it: human. In short, it runs like this: as §1
The subject of data set [14] is MDA-MB-231. The experiment in a line: Inhibition of gankyrin-proteasome protein-protein interaction in human MDA-MB-231 cells assessed as increase in Rb level at 0.30 to 2.50 uM measured after 48 hrs by Western blotting analysis. The note with it: dose 0.3-2.5 µM. Format: cell-based. Summed up:
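Cells in 10 cm dishes treated with varying concentrations (0.5% DMSO final) or DMSO only for 48 h. Lysed in RIPA with protease/phosphatase inhibitors on ice for 60 min. 15 μg protein resolved under reducing conditions, transferred to PVDF, and probed for p53, phospho-p53 S6/S15, Rb, gankyrin and cyclophilin. Detection by HRP-secondary ECL.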
A general note: A western blot detects proteins with antibodies after separation by electrophoresis.

For data set [15], the system named is MDA-MB-231. The data set can be described thus: Inhibition of colony formation in human MDA-MB-231 cells at 1.15 uM incubated for 48 hrs followed by replacement of fresh media every alternative day measured after 7 days by crystal violet staining based clonogenic assay relative to control; values are per cent of control. Particulars: MDA-MB-231, 216 h.
Data set [16] deals with T2, 26S proteasome non-ATPase regulatory subunit 10 (Homo sapiens). The experiment in a line: Binding affinity to gankyrin (unknown origin) expressed in Escherichia coli BL21 (DE3) expression system assessed as decrease in thermal denaturation at 1.5 uM measured at 5 to 90 degreeC by circular dichroism spectropolarimeter analysis. Summed up:
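Recombinant His-tagged gankyrin expressed in E. coli BL21(DE3) Codon+RIL (IPTG 1 mM, 25 °C, ~5 h) and purified by Ni2+-IMAC. Thermal denaturation followed by CD at 217 nm over 5–90 °C with compound at 1.5 μM.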

The term IC50 denotes the midpoint of a concentration-inhibition curve. As for `COC(=O)c1ccc(-n2cc(CCCc3nnc(-c4ccc(C)cc4)o3)nn2)cc1`, the 50% inhibitory concentration (IC50) was determined as 21.5 µM in [1] and 65.1 µM in data set [2].
The matching figures for `COC(=O)c1ccc(-n2cc(CCCC(=O)NS(=O)(=O)c3ccc(C)cc3)nn2)cc1`: over 100 µM and over 100 µM.
On the same counts, the results for `COC(=O)c1ccc(-n2cc(CCCOS(=O)(=O)c3ccc(-c4ccccc4)cc3)nn2)cc1` are over 100 µM and 57.3 µM.
The matching figures for `COC(=O)c1ccc(-c2cn(CCCC(=S)Nc3ccc(C)cc3)nn2)cc1`: over 100 µM and 50 µM.
Regarding `COC(=O)c1ccc(-c2nnc(CCCOS(=O)(=O)c3ccc(C)cc3)o2)cc1`, the IC50 in data set [1] and in [2] was over 100 µM in each case.
With `COC(=O)c1ccc(-n2cc(CCCNC(=O)c3ccc(C)cc3)nn2)cc1`, the IC50 in data set [1] and in data set [2] was over 100 µM in each case.
For the compound `COC(=O)c1ccc(-n2cc(CCCNC(=S)c3ccc(C)cc3)nn2)cc1`, the half-maximal inhibitory concentration (IC50) in data set [1] is 82.4 µM; in [2], over 100 µM.
The matching figures for `COC(=O)c1ccc(-n2cc(CCCC(=O)Oc3ccc(C)cc3)nn2)cc1`: 55.1 µM and over 100 µM.
Take `COC(=O)c1ccc(-n2cc(CCCNC(=O)Nc3ccc(C)cc3)nn2)cc1`: the IC50 in data set [1] is 11.6 µM; in data set [2] it was 36.4 µM.
On the same counts, the results for `COC(=O)c1ccc(-n2cc(CCCNC(=S)Nc3ccc(C)cc3)nn2)cc1` are over 100 µM and 46.5 µM.
The matching figures for `COC(=O)c1ccc(-n2cc(CCCc3nnc(-c4ccc(C)cc4)[nH]3)nn2)cc1`: 79.1 µM and 79.5 µM.
The matching figures for `COC(=O)c1ccc(-n2cc(CCCOc3ccc(C)cc3)nn2)cc1`: 14.2 µM and over 100 µM.
Take `COC(=O)c1ccc(-n2cc(CCCOC(=O)c3ccc(C)cc3)nn2)cc1`: the concentration for half-maximal inhibition (IC50) in [1] and in data set [2] was over 100 µM throughout.
As for `COC(=O)c1ccc(-n2cc(CCCC(=O)Nc3ccc(C)cc3)nn2)cc1`, the half-inhibitory concentration (IC50) was 9.7 µM in [1] and 75.7 µM in [2].
The matching figures for `COC(=O)c1ccc(-c2cn(CCCC(=O)Nc3ccc(C)cc3)nn2)cc1`: 2.7 µM and over 100 µM.
The matching figures for `COC(=O)c1ccc(-n2nncc2CCCOS(=O)(=O)c2ccc(C)cc2)cc1`: 58.1 µM and over 100 µM.
What is called Kd is a measure of binding affinity in units of concentration. Take `COC(=O)c1ccc(-n2cc(CCCOS(=O)(=O)c3ccc(C)cc3)nn2)cc1`: the 50% inhibitory concentration (IC50) in data set [1] and in [2] was over 100 µM throughout. The Activity in data set [3] turned out to be 0%. For the same compound, in data set [4], the Kd is 0.532 µM. In addition, the remaining at 1 h in data set [5] worked out at 50%.
For the compound `COC(=O)c1ccc(-c2cn(CCCOS(=O)(=O)c3ccc(C)cc3)nn2)cc1`, the values for the half-maximal inhibitory concentration (IC50) in [1] and in data set [2] were 39.1 µM and over 100 µM, respectively.
The matching figures for `COC(=O)c1ccc(-n2cc(CCCn3nnc(-c4ccc(C)cc4)n3)nn2)cc1`: 36.5 µM and over 100 µM.
The matching figures for `COC(=O)c1ccc(-c2cn(CCCC(=S)Nc3ccc(-c4ccccc4)cc3)nn2)cc1`: over 100 µM and 42.3 µM.
`Cc1ccc(NC(=O)CCCn2cc(-c3ccc(C(F)(F)F)cc3)nn2)cc1`: the IC50 in [1] turned out to be 2.3 µM; in data set [7], 3.1 µM; in data set [2] it was 25 µM. The outcome in data set [6], in [9], in [10], in [11], in [14] and in data set [16] was Active. The “fold change (FC)” value came to 2.6 in data set [8] and 3.1 in [12]. Also, the IC50 at 72 h in data set [13] is over 100 µM. In data set [5], the remaining at 1 h is 84%. The same compound had a growth, % of control at 1.15 µM in data set [15] of 75.3%.
As for `COC(=O)c1ccc(-n2cc(CCCC(=S)Nc3ccc(C)cc3)nn2)cc1`, the IC50 in data set [1] is 8.1 µM; in [2] it was 7.9 µM.
The matching figures for `COC(=O)c1ccc(-n2cc(CCCNc3ccc(C)cc3)nn2)cc1`: 33 µM and over 100 µM.
Consider `Cc1ccc(S(=O)(=O)OCCCc2cn(-c3ccc(C(F)(F)F)cc3)nn2)cc1`, for which the concentration for half-maximal inhibition (IC50) in data set [1] and in [2] was over 100 µM throughout.
Regarding `COC(=O)c1ccc(-c2nnn(CCCOS(=O)(=O)c3ccc(C)cc3)n2)cc1`, the IC50 in [1] and in data set [2] was over 100 µM each time.
`COC(=O)c1ccc(-c2nnc(CCCOS(=O)(=O)c3ccc(C)cc3)[nH]2)cc1`: the half-maximal inhibitory concentration (IC50) in [1] and in data set [2] was over 100 µM each time.
